Measured values taken from ChEMBL document CHEMBL4138242, “Synthesis and antibacterial evaluation of novel cationic chalcone derivatives possessing broad spectrum antibacterial activity” (Eur J Med Chem, 2018).
Calls of active or inactive are those of the source.

Tests used:
Staphylococcus aureus [1] = experiment: Bactericidal activity against Staphylococcus aureus ATCC 29213 at 6 times MIC after 6 hrs by time-kill assay; type: functional, organism-based
In short: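 An overnight culture was diluted 1:10,000 in MHB and grown at 37 °C and 225 rpm for 2 h or 5 h. It was then challenged in tubes at 6× and 8× MIC, with vancomycin (6 µg/mL) as comparator. At intervals, aliquots were pelleted, resuspended in PBS, and tenfold dilutions plated on MHA overnight at 37 °C to give CFU/mL. Biological replicates were run.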

Staphylococcus aureus [2] = experiment: Ratio of MIC for Staphylococcus aureus ATCC 29213 after 20 passages to MIC for Staphylococcus aureus ATCC 29213 before 20 passages; type: functional
In short: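 The MIC was first measured by broth microdilution. Cells grown at MIC/2 were then carried into a fresh MIC assay after each 24 h, repeated over 20 serial passages. Norfloxacin (S. aureus) and colistin (E. coli) served as control antibiotics. Resistance was defined as a >4-fold rise over the original MIC.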

Row | Compound | Activity (Staphylococcus aureus [1]) | Ratio (Staphylococcus aureus [2])
1 | CN[C@H](CC(C)C)C(=O)N[C@H]1C(=O)N[C@@H](CC(N)=O)C(=O)N[C@H]2C(=O)N[C@H]3C(=O)N[C@H](C(=O)N[C@H](C(=O)O)c4cc(O)cc(O)c4-c4cc3ccc4O)[C@H](O)c3ccc(c(Cl)c3)Oc3cc2cc(c3O[C@@H]2O[C@H](CO)[C@@H](O)[C@H](O)[C@H]2O[C@H]2C[C@](C)(N)[C@H](O)[C@H](C)O2)Oc2ccc(cc2Cl)[C@H]1O | inactive | –
2 | CCn1cc(C(=O)O)c(=O)c2cc(F)c(N3CCNCC3)cc21 [NORFLOXACIN] | – | 256
